Assay results published in ChEMBL document CHEMBL2331093, “Synthesis and biological evaluation of novel propargyl amines as potential fluorine-18 labeled radioligands for detection of MAO-B activity” (Bioorg Med Chem, 2013).

Experiments:
[1] = Stability of the compound in PBS buffer at pH 7.4 up to 150 mins; assay type: physicochemical; conditions: pH 7.4, 2.5 h
[2] = Drug uptake in human thalamus at 4 MBq/200 ml after 90 mins by in vitro autoradiography in presence of MAO-A ligand pirlindole; assay type: ADME, tissue-based; conditions: 1.5 h
Outline: (§1)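 In vitro autoradiography with the fluorine-18 labeled radioligand on human postmortem brain tissue sections.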

Cortex [3] = assay: Drug uptake in human cortex at 4 MBq/200 ml after 90 mins by in vitro autoradiography in presence of MAO-A ligand pirlindole; assay type: ADME, tissue-based; conditions: 1.5 h; outline: as §1
[4] = Drug uptake in human thalamus at 4 MBq/200 ml after 90 mins by in vitro autoradiography in presence of MAO-B inhibitor L-deprenyl; assay type: ADME, tissue-based; conditions: 1.5 h; outline: as §1
[5] = Drug uptake in human hippocampus at 4 MBq/200 ml after 90 mins by in vitro autoradiography in presence of MAO-B inhibitor L-deprenyl; assay type: ADME, tissue-based; conditions: 1.5 h; outline: as §1
[6] = Drug uptake in human basal ganglia at 4 MBq/200 ml after 90 mins by in vitro autoradiography; assay type: ADME; conditions: 1.5 h; outline: as §1
[7] = Drug uptake in human basal ganglia at 4 MBq/200 ml after 90 mins by in vitro autoradiography in presence of MAO-A ligand pirlindole; assay type: ADME; conditions: 1.5 h; outline: as §1
Cortex [8] = assay: Drug uptake in human cortex at 4 MBq/200 ml after 90 mins by in vitro autoradiography in presence of MAO-B inhibitor L-deprenyl; assay type: ADME, tissue-based; conditions: 1.5 h; outline: as §1
[9] = Drug uptake in human basal ganglia at 4 MBq/200 ml after 90 mins by in vitro autoradiography in presence of MAO-B inhibitor rasagiline; assay type: ADME; conditions: 1.5 h; outline: as §1
[10] = Drug uptake in human hippocampus at 4 MBq/200 ml after 90 mins by in vitro autoradiography; assay type: ADME, tissue-based; conditions: 1.5 h; outline: as §1
[11] = Drug uptake in human thalamus at 4 MBq/200 ml after 90 mins by in vitro autoradiography; assay type: ADME, tissue-based; conditions: 1.5 h; outline: as §1
[12] = Drug uptake in human hippocampus at 4 MBq/200 ml after 90 mins by in vitro autoradiography in presence of MAO-B inhibitor rasagiline; assay type: ADME, tissue-based; conditions: 1.5 h; outline: as §1
[13] = Drug uptake in human hippocampus at 4 MBq/200 ml after 90 mins by in vitro autoradiography in presence of MAO-A ligand pirlindole; assay type: ADME, tissue-based; conditions: 1.5 h; outline: as §1
Cortex [14] = assay: Drug uptake in human cortex at 4 MBq/200 ml after 90 mins by in vitro autoradiography in presence of MAO-B inhibitor rasagiline; assay type: ADME, tissue-based; conditions: 1.5 h; outline: as §1
[15] = Drug uptake in human thalamus at 4 MBq/200 ml after 90 mins by in vitro autoradiography in presence of MAO-B inhibitor rasagiline; assay type: ADME, tissue-based; conditions: 1.5 h; outline: as §1
[16] = Drug uptake in human basal ganglia at 4 MBq/200 ml after 90 mins by in vitro autoradiography in presence of MAO-B inhibitor L-deprenyl; assay type: ADME; conditions: 1.5 h; outline: as §1
Cortex [17] = assay: Drug uptake in human cortex at 4 MBq/200 ml after 90 mins by in vitro autoradiography; assay type: ADME, tissue-based; conditions: 1.5 h; outline: as §1
Plasma [18] = assay: Metabolic stability in cynomolgus monkey plasma assessed as metabolite M5 retention time at 168 MBq, iv by HPLC analysis; assay type: ADME, organism-based, Macaca fascicularis; conditions: in vivo
[19] = Drug uptake in human caudate nucleus at 4 MBq/200 ml after 90 mins by in vitro autoradiography in presence of MAO-A ligand pirlindole; assay type: ADME, tissue-based; conditions: 1.5 h; outline: as §1
[20] = Drug uptake in human putamen at 4 MBq/200 ml after 90 mins by in vitro autoradiography in presence of MAO-A ligand pirlindole; assay type: ADME, tissue-based; conditions: 1.5 h; outline: as §1
Plasma [21] = assay: Metabolic stability in cynomolgus monkey plasma assessed as metabolite M2 retention time at 168 MBq, iv by HPLC analysis; assay type: ADME, organism-based, Macaca fascicularis; conditions: in vivo
[22] = Drug uptake in human putamen at 4 MBq/200 ml after 90 mins by in vitro autoradiography in presence of MAO-B inhibitor rasagiline; assay type: ADME, tissue-based; conditions: 1.5 h; outline: as §1
Plasma [23] = assay: Metabolic stability in cynomolgus monkey plasma assessed as metabolite M4 retention time at 168 MBq, iv by HPLC analysis; assay type: ADME, organism-based, Macaca fascicularis; conditions: in vivo
[24] = Drug uptake in human putamen at 4 MBq/200 ml after 90 mins by in vitro autoradiography; assay type: ADME, tissue-based; conditions: 1.5 h; outline: as §1
[25] = Metabolic stability in cynomolgus monkey plasma assessed as parent compound at 168 MBq, iv after 45 mins by HPLC analysis; assay type: ADME, organism-based, Macaca fascicularis; conditions: read-out: Stability
[26] = Drug uptake in human caudate nucleus at 4 MBq/200 ml after 90 mins by in vitro autoradiography in presence of MAO-B inhibitor L-deprenyl; assay type: ADME, tissue-based; conditions: 1.5 h; outline: as §1
Plasma [27] = assay: Metabolic stability in cynomolgus monkey plasma assessed as metabolite M3 retention time at 168 MBq, iv by HPLC analysis; assay type: ADME, organism-based, Macaca fascicularis; conditions: in vivo
[28] = Drug uptake in human putamen at 4 MBq/200 ml after 90 mins by in vitro autoradiography in presence of MAO-B inhibitor L-deprenyl; assay type: ADME, tissue-based; conditions: 1.5 h; outline: as §1
[29] = Drug uptake in human caudate nucleus at 4 MBq/200 ml after 90 mins by in vitro autoradiography; assay type: ADME, tissue-based; conditions: 1.5 h; outline: as §1
[30] = Metabolic stability in cynomolgus monkey plasma assessed as parent compound at 168 MBq, iv after 120 mins by HPLC analysis; assay type: ADME, organism-based, Macaca fascicularis; conditions: read-out: Stability
[31] = Drug uptake in cynomolgus monkey cortex at 168 MBq, iv by PET imaging; assay type: ADME, organism-based, Macaca fascicularis; conditions: in vivo
Outline: (§2)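 PET brain imaging in a cynomolgus monkey after injection of the fluorine-18 labeled radioligand; regional radioactivity uptake expressed as %SUV over time post injection.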

[32] = Drug uptake in human caudate nucleus at 4 MBq/200 ml after 90 mins by in vitro autoradiography in presence of MAO-B inhibitor rasagiline; assay type: ADME, tissue-based; conditions: 1.5 h; outline: as §1
Brain = assay: Drug uptake in cynomolgus monkey brain at 168 MBq, iv by PET imaging; assay type: ADME, organism-based, Macaca fascicularis; conditions: in vivo; outline: as §2
Thalamus = assay: Drug uptake in cynomolgus monkey thalamus at 168 MBq, iv by PET imaging; assay type: ADME, organism-based, Macaca fascicularis; conditions: in vivo; outline: as §2
[33] = Drug uptake in cynomolgus monkey striatum at 168 MBq, iv by PET imaging; assay type: ADME, organism-based, Macaca fascicularis; conditions: in vivo; outline: as §2
[34] = Drug uptake in cynomolgus monkey cerebellum at 168 MBq, iv by PET imaging; assay type: ADME, organism-based, Macaca fascicularis; conditions: in vivo; outline: as §2
Plasma [35] = assay: Metabolic stability in cynomolgus monkey plasma assessed as metabolite M1 retention time at 168 MBq, iv by HPLC analysis; assay type: ADME, organism-based, Macaca fascicularis; conditions: in vivo
[36] = target: T1, Amine oxidase [flavin-containing] B (Homo sapiens, UniProt P27338); assay: Inhibition of recombinant human MAO-B assessed as inhibition of kynuramine oxidation by spectrophotometry
T1 sequence (P27338 whole entry): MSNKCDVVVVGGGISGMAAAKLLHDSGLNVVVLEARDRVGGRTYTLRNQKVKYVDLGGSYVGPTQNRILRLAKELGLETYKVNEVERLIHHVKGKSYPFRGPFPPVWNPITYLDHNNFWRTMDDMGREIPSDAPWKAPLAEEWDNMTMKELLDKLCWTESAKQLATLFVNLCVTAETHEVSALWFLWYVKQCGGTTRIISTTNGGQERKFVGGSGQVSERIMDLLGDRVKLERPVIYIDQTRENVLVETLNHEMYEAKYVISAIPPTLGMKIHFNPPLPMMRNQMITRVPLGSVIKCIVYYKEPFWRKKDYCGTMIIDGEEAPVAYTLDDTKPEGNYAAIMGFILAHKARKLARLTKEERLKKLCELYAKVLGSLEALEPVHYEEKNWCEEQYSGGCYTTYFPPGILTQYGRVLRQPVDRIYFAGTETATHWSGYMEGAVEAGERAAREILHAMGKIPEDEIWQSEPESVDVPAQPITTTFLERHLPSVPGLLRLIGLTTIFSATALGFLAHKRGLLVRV

[37] = target: T2, Amine oxidase [flavin-containing] A (Homo sapiens, UniProt P21397); assay: Inhibition of recombinant human MAO-A assessed as inhibition of kynuramine oxidation by spectrophotometry
T2 sequence (P21397 whole entry): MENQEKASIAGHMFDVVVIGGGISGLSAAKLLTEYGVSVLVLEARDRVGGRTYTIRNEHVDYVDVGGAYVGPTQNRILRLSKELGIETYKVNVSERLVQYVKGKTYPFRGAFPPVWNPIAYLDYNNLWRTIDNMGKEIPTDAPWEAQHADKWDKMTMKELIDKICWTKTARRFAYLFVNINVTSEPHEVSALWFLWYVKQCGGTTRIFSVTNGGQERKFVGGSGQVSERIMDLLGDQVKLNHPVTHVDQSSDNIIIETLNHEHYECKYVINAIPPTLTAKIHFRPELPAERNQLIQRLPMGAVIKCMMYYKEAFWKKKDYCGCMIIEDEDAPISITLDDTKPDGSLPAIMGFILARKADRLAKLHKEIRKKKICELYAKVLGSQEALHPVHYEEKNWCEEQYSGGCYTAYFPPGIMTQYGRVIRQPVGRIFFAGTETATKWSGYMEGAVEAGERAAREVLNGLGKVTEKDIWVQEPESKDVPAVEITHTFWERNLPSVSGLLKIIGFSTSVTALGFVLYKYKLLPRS

For `C#CCN(C)[C@H](C[19F])Cc1ccco1`, which Stability [1] is on record?
The Stability was “Stable”.

Which results are given for `C#CCN(C)[C@H](C[18F])Cc1ccco1`?
Drug uptake [2]: Active; Drug uptake (Cortex [3]): Active; Drug uptake [4]: Not Active; Drug uptake [5]: Not Active; Drug uptake [6]: Active; Drug uptake [7]: Active; Drug uptake (Cortex [8]): Not Active; Drug uptake [9]: Not Active; Drug uptake [10]: Active; Drug uptake [11]: Active; Drug uptake [12]: Not Active; Drug uptake [13]: Active; Drug uptake (Cortex [14]): Not Active; Drug uptake [15]: Not Active; Drug uptake [16]: Not Active; Drug uptake (Cortex [17]): Active

For `C#CCN(C)[C@H](C[18F])CC(C)C`, which Drug uptake [2] is on record?
Its Drug uptake is “Active”.

What about the Retention_time (Plasma [18]) of the same compound?
The Retention_time was 6.2 min.

What about the Drug uptake [19] of the same compound?
The Drug uptake was “Active”.

What about the Drug uptake [20] of the same compound?
Its Drug uptake is “Active”.

What about the Retention_time (Plasma [21]) of the same compound?
The Retention_time was 3.4 min.

And the Drug uptake [4]?
Its Drug uptake is “Not Active”.

What about the Drug uptake [5] of the same compound?
The Drug uptake was “Not Active”.

What about the Drug uptake [22] of the same compound?
Its Drug uptake is “Not Active”.

What about the Retention_time (Plasma [23]) of the same compound?
Its Retention_time is 4.2 min.

What about the Drug uptake [24] of the same compound?
Its Drug uptake is “Active”.

And the remaining at 0.75 h [25]?
The remaining at 0.75 h was 20%.

What about the Drug uptake [10] of the same compound?
Its Drug uptake is “Active”.

And the Drug uptake [11]?
The Drug uptake was “Active”.

And the Drug uptake [26]?
Its Drug uptake is “Not Active”.

What about the Retention_time (Plasma [27]) of the same compound?
The Retention_time was 3.7 min.

And the Drug uptake [12]?
Its Drug uptake is “Not Active”.

What about the Drug uptake [28] of the same compound?
The Drug uptake was “Not Active”.

What about the Drug uptake [29] of the same compound?
The Drug uptake was “Active”.

And the Drug uptake [13]?
The Drug uptake was “Active”.

And the remaining at 2 h [30]?
The remaining at 2 h was 12%.

And the Drug uptake [31]?
Its Drug uptake is “Not Active”.

And the Drug uptake [32]?
Its Drug uptake is “Not Active”.

And the SUV (Brain)?
The SUV was 250%.

What about the Drug uptake (Thalamus) of the same compound?
Its Drug uptake is “Active”.

What about the Drug uptake [15] of the same compound?
Its Drug uptake is “Not Active”.

And the Drug uptake [33]?
Its Drug uptake is “Active”.

What about the Drug uptake [34] of the same compound?
Its Drug uptake is “Not Active”.

What about the Retention_time (Plasma [35]) of the same compound?
Its Retention_time is 2 min.

With `C#CCN(C)[C@H](C[19F])CC(C)C` as the compound, how does the Stability [1] read?
Its Stability is “Stable”.

With `C#CCN(C)[C@H](CF)CC(=C)C` as the compound, how does the IC50 [36] read?
The IC50 was 664 nM.

What about the IC50 [37] of the same compound?
Its IC50 is greater than 2000 nM.

With `C#CCN(C)[C@H](CF)Cc1ccco1` as the compound, how does the IC50 [36] read?
The IC50 was 208 nM.

What about the IC50 [37] of the same compound?
Its IC50 is greater than 2000 nM.

Which results are given for `C#CCN(C)[C@H](CF)CC(C)C`?
IC50 [36]: 132 nM; IC50 [37]: > 2000 nM
